Lipid droplet = inhibitors of hepatocyte lipid droplet formation, primary screen, imaging, high-throughput imaging, BODIPY stain; AML12 mouse hepatocytes, oleate lipid droplets; inhibition, % at 6.5 µM; actives 0.4% (n = 240,000); AID 1656, 2009;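 active = lipid droplet intensity inhibited by at least 50%, with more than 500 cells counted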
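Material: mouse AML12 hepatocyte cell line, fixed after treatment; Timing: compound with oleate, overnight; Technique: high-content imaging of BODIPY-stained droplets and DAPI nuclei; Probe or stimulus: oleate, 100 µM final; Dosing: compound at 6.5 µM only.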
iPSC survival up = enhancers of single-cell hiPSC survival, primary screen, ATPlite luminescence; 100% = ROCK inhibitor wells, 0% = DMSO; survival enhancement, % at 20 µM; actives 0.044% (n = 360,000); AID 602274, 2012; in the data active = survival enhancement above about 18%;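 also: cells exposed to compounds for 16 hours before the ATP read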
TAG inh = inhibitors of triacylglycerol accumulation, primary screen, cell-based, uHTS, fluorescence, H9c2; H9c2 cells, Nile Red lipid (TAG) fluorescence; cells loaded with 200 µM oleic acid; inhibition, % at 12.5 µM; actives 0.66% (n = 230,000); AID 651582, 2012;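 active = pattern-corrected inhibition of lipid staining of at least 50% with the nuclear-stain viability signal not falling by more than 50%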;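 also: 0% = DMSO wells and 100% = triacsin C control wells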
Jurkat NFkB inh = inhibitors of induced NF-kB luciferase reporter, primary screen, TCR NF-kB activation inhibitor project, cell-based, luminescence, uHTS; inhibition, % at 4 µM; AID 435003, 2010; Jurkat, PMA/ionomycin-induced NF-kB luciferase reporter; actives 0.53% (n = 330,000); in the data active = inhibition above about 50%
Gli-Sufu block = Gli-Sufu pathway antagonists, primary screen, luciferase luminescence, Sufu-KO-LIGHT cells, uHTS. inhibition, % at 5 µM. actives 0.74% (n = 340,000). Sufu-KO-LIGHT fibroblasts, Gli luciferase reporter luminescence. AID 588413, 2011;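 active = inhibition above about 55%, limit read from the data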;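 also: 0% = DMSO-treated cells and 100% = wells with medium but no cells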
697 NFkB inh = inhibitors of PMA/ionomycin-induced NF-kB reporter, 697 cells, primary screen, B-cell NF-kB inhibitor project, cell-based, luminescence, uHTS. AID 435022, 2010. 697 B-cell NF-kB luciferase reporter, 16 h. inhibition, % at 4 µM. actives 0.33% (n = 330,000); in the data active = inhibition above about 35%
Gli-Sufu confirm = Gli-SUFU pathway antagonists, confirmation, single concentration, luciferase luminescence, Sufu-KO-LIGHT cells. shares compounds with Gli-Sufu block. Gli luciferase reporter. inhibition, % at 5 µM. actives 40% (n = 2,500);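 active = mean inhibition at 5 µM reaching about 45%, limit read from the data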;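 also: plate controls were DMSO-treated cells for no effect and wells lacking cells for full effect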
Gli cytotox = cytotoxicity in Sufu-KO-LIGHT cells, confirmation, cytotoxicity control for Gli-SUFU antagonist project, cell-based, ATP luminescence, single concentration | cytotoxicity, % at 5 µM | actives 32% (n = 2,500) | shares compounds with Gli-Sufu block | AID 651994, 2013;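 active = mean cytotoxicity at 5 µM above about 25%, limit read from the data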;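 also: cells exposed to compound overnight for roughly 16 to 18 hours; plate controls were DMSO wells with cells for no effect and medium without cells for full effect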
Wnt3a counter = Wnt3a reporter signal inhibition, confirmation, counter-screen for Gli-SUFU antagonist project, Wnt-LIGHT cells, luminescence, single concentration; shares compounds with Gli-Sufu block; Wnt3a-driven luciferase reporter; inhibition, % at 6.25 µM; actives 20% (n = 2,500); AID 651995, 2013;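 active = mean inhibition above about 25%, limit read from the data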
Starred values were filed as active, the others as inactive; / = not tested or not shown. Only some compounds are listed: those with a hit (about 1.8% of all), similar ones and a draw of the others.

SMILES	Lipid droplet	iPSC survival up	TAG inh	Jurkat NFkB inh	Gli-Sufu block	697 NFkB inh	Gli-Sufu confirm	Gli cytotox	Wnt3a counter
C=CCNc1nc2c(c(=O)n(C)c(=O)n2C)n1Cc1ccc(F)cc1	-42	1	-8	27	54	-10	55*	20	26*
O=C(N[C@@H]1C/C=C\C[C@H](CC(=O)N(CCO)Cc2ccccc2)C(=O)N[C@@H](Cc2ccccc2)COC1=O)OCC1c2ccccc2-c2ccccc21	/	-3	-5	-2	40	-1	/	/	/
CC(=O)N1CCC(C(=O)N2CCN(S(=O)(=O)c3ccc(Cl)s3)CC2)CC1	16	0	3	-9	97*	-4	15	22	11
C/C(=N\NC(=O)c1ccccc1O)c1c(O)cc(C)oc1=O	/	7	/	-6	58*	-26	4	-2	-40
O=C(COC(=O)c1cccnc1Nc1ccccc1F)NCCN1C(=O)CSC1=O	0	1	/	-2	50	24	20	-3	-31
Cc1nn(CC(=O)NC(C)CCc2ccccc2)c(=O)c2nn(-c3ccccc3)c(C)c12 (stereo not drawn)	10	0	/	3	52	-15	16	-3	-16
Cc1ccc(C)c(Nc2nc3ccccc3[nH]2)c1	/	0	-19	/	1	/	/	/	/
Cc1c(C(=O)N2CCN(Cc3ccccc3)CC2)oc2c1C(=O)CC(C)(C)C2	-11	0	/	-6	52	-9	15	13	-44
Cn1c(CCC(=O)Nc2cc(S(C)(=O)=O)ccc2Cl)nc2cc(S(=O)(=O)N3CCOCC3)ccc21	/	-1	1	7	1	6	/	/	/
COc1ccc(NC(=O)COc2ccccc2Cl)cc1S(=O)(=O)N1CCCCC1	/	0	-13	-7	-9	-15	/	/	/
CC1(C)CC(=O)C/C(=N/NC(=O)CCCOc2ccc(Cl)cc2Cl)C1	/	-2	-25	-6	99*	4	8	17	-43
COc1ccc(CC2C(=O)NC(C)C(=O)N(C)C3Cc4ccc(cc4)Oc4cc(ccc4O)CC(C(=O)NC(C)C(=O)NC(C)C(=O)N2C)N(C)C3=O)cc1 (stereo not drawn)	/	-3	111	/	91*	/	96*	90*	104*
CC(=O)Nc1ccc(CNc2ncnc3ccc(-c4c(C)noc4C)cc23)cc1	/	0	62*	-21	73*	-79	78*	31*	-22
O=C(Nc1ccc2oc(-c3cccnc3)nc2c1)c1ccc(Br)o1	19	2	5	-17	20	-39	/	/	/
O=C(CCCn1nnnc1CN1CCOCC1)N1CCC(c2ccc(F)cc2)C1 (stereo not drawn)	-9	2	-12	-9	97*	-28	21	10	-27
COc1ccc2c(c1)c(CC(=O)Nc1cccc(S(N)(=O)=O)c1)c(C)n2C(=O)c1ccc(Cl)cc1	7	0	30	-9	0	-6	/	/	/
COc1cc(C(=O)Oc2ccccc2/C=N/NC(=O)c2ccc(Cl)cc2)cc(OC)c1OC	-10	-2	22	13	54	-74	29	24	-161
Cc1ccc(-n2c(C)cc(C3=NNC(=NC4CC4)SC3)c2C)cc1C	-12	0	0	-52	60*	-40	67*	29*	71*
COCC(=O)N1CCC(Oc2ccc(C(=O)NCCCn3cccn3)cc2)CC1	-5	0	/	-13	53	2	21	7	5
O=C(NCCN1CCCC1)c1ccc2c(c1)N(Cc1ccccc1)C(=O)c1ccccc1S2(=O)=O	-20	0	/	-14	15	1	/	/	/
COc1cc(O)c(C=Nc2ccccc2NS(=O)(=O)c2ccc(C)cc2)c(OC)c1	/	2	-6	/	1	/	/	/	/
COC(=O)CNC(=O)C(C)NC(=O)OCc1ccccc1 (stereo not drawn)	/	-1	18	9	99*	-5	34	4	-2
CN1/C(=C\C(=S)NC(=O)c2cccc(Br)c2)C(C)(C)c2ccccc21	16	-1	-44	31	72*	-11	56*	13	9
CN(C)S(=O)(=O)c1ccc2oc(SCC(N)=O)nc2c1	14	1	/	-13	67*	8	12	7	-3
Cc1[nH]c2ccccc2c1[C@H]1[C@@H](CC#N)C1(C)C	3	1	19	-1	51	13	22	5	-6
SMILES	Lipid droplet	iPSC survival up	TAG inh	Jurkat NFkB inh	Gli-Sufu block	697 NFkB inh	Gli-Sufu confirm	Gli cytotox	Wnt3a counter
CN(CC(=O)O)S(=O)(=O)c1ccc2c(c1)n(C)c(=O)c(=O)n2C	9	-1	0	8	63*	10	10	-3	-3
CCOc1ccc(C(=O)NCC(c2ccco2)N2CCOCC2)cc1 (stereo not drawn)	/	0	9	1	-3	-5	/	/	/
O=C(Nc1ccc2c(c1)OCO2)c1ccc2c(c1)OCO2	1	-3	/	-136	-63	-152	/	/	/
O=C(Cn1ncc(Cl)c(Cl)c1=O)N1CCOCC1	-27	1	/	10	3	-12	/	/	/
CCNC(=O)C(=O)NCC(c1cccs1)S(=O)(=O)c1ccc(C)cc1 (stereo not drawn)	-2	0	/	-3	52	-21	12	6	0
COc1ccc(CNS(=O)(=O)c2csc(C(N)=O)c2)cc1OC	6	0	/	0	55*	-11	22	3	-25
O=C(COC(=O)c1ccc(F)c(S(=O)(=O)N2CCOCC2)c1)Nc1ccc(Cl)cn1	/	2	5	/	/	/	/	/	/
N#Cc1ccccc1Sc1ccccc1C(=O)Nc1ccc2ccccc2c1	21	2	/	5	8	17	/	/	/
COC(=O)c1nnn(CC(=O)Nc2cccc(Cl)c2C)c1C(=O)OC	-19	-1	1	-6	99*	-7	18	-2	2
CCOCc1c(C(=O)NC2CCCCCC2)oc2ccccc12	-14	4	3	-2	1	2	/	/	/
C/C(=N\NC(=O)c1ccccc1[N+](=O)[O-])c1c(O)cc(C)oc1=O	1	0	/	30	-1	-19	/	/	/
COc1ccc(/C=C/C2=CCN(Cc3ccc(OC)cc3)CC2)cc1	-22	-1	/	-11	50	-8	18	11	-48
CNC(=O)C(=O)NCC1OCCN1S(=O)(=O)c1ccc(OC)c(OC)c1 (stereo not drawn)	11	0	-22	10	-3	23	/	/	/

Source: PubChem (Sanford-Burnham Center for Chemical Genomics)
